Key:
[1] = Unbound intrinsic clearance in rat hepatocytes incubated for 120 mins by LC-MS/MS analysis; assay type: ADME, cell-based, Hepatocyte; settings: 2 h
[2] = Unbound intrinsic clearance in human hepatocytes incubated for 120 mins by LC-MS/MS analysis; assay type: ADME, cell-based, Hepatocyte; settings: 2 h
[3] = MRT in Wistar Han rat at 0.05 mg/kg, iv administered using cassette dosing by LC-MS/MS analysis; assay type: ADME, organism-based; settings: in vivo
How it was run: (§1)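 Rat cassette PK: single IV dose of 0.05 mg/kg at 1 mL/kg, vehicle DMSO/PEG400/H2O 20/60/20, animals fasted. Reported values are the geometric mean of n = 2 or more.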

[4] = Unbound volume of distribution in Wistar Han rat at 0.5 mg/kg, iv or 1 mg/kg, po by LC-MS/MS analysis; assay type: ADME, organism-based; settings: in vivo
How it was run: (§2)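 Rat 2 × 2 PK: IV arm at 0.5 mg/kg (1 mL/kg) and PO arm at 1 mg/kg (2 mL/kg), both in DMSO/PEG400/H2O 20/60/20. Reported values are the geometric mean of n = 2 or more.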

[5] = MRT in Wistar Han rat at 0.5 mg/kg, iv or 1 mg/kg, po by LC-MS/MS analysis; assay type: ADME, organism-based; settings: in vivo; how it was run: as §2
[6] = Intrinsic clearance in Wistar Han rat at 0.5 mg/kg, iv or 1 mg/kg, po by LC-MS/MS analysis; assay type: ADME, organism-based; settings: in vivo; how it was run: as §2
[7] = Volume of distribution in Wistar Han rat at 0.05 mg/kg, iv administered using cassette dosing by LC-MS/MS analysis; assay type: ADME, organism-based; settings: in vivo; how it was run: as §1
[8] = Drug metabolism in human hepatocytes assessed as oxidation of n-propyl group with aryl amide bond cleavage at 30 uM incubated up to 90 mins in presence of NADPH by MetID based LC/MS analysis; assay type: ADME, cell-based, Hepatocyte; settings: 1.5 h
[9] = Drug metabolism in rat liver microsomes assessed as oxidation of n-propyl group at 30 uM incubated up to 45 mins in presence of NADPH by MetID based LC/MS analysis; assay type: ADME, Microsome; settings: 0.75 h
[10] = Unbound clearance in Wistar Han rat at 0.05 mg/kg, iv administered using cassette dosing by LC-MS/MS analysis; assay type: ADME, organism-based; settings: in vivo; how it was run: as §1
[11] = Unbound volume of distribution in Wistar Han rat at 0.05 mg/kg, iv administered using cassette dosing by LC-MS/MS analysis; assay type: ADME, organism-based; settings: in vivo; how it was run: as §1
[12] = Clearance in Wistar Han rat at 0.05 mg/kg, iv administered using cassette dosing by LC-MS/MS analysis; assay type: ADME, organism-based; settings: in vivo; how it was run: as §1
[13] = Drug metabolism in human liver microsomes assessed as oxidation of n-propyl group at 30 uM incubated up to 45 mins in presence of NADPH by MetID based LC/MS analysis; assay type: ADME, Microsome; settings: 0.75 h
[14] = Intrinsic clearance in Wistar Han rat at 0.05 mg/kg, iv administered using cassette dosing by LC-MS/MS analysis; assay type: ADME, organism-based; settings: in vivo; how it was run: as §1

SMILES	CL free [1] [mL/min/kg]	CL free [2] [mL/min/kg]	MRT [3] [h]	Vdu [11] [L/kg]	CL [14] [mL/min/kg]	other results
O=C(Nc1ccc(C2(C(=O)Nc3ccc(F)cc3)COC2)nc1)c1cccc(Cl)c1	< 84	< 44	3.2			
O=C(Nc1ccc(C2(C(=O)Nc3ccc(Cl)nc3)CCC2)cc1)c1cccc(Cl)c1	500	1900				
O=C(Nc1ccc(C2(C(=O)Nc3ccc(F)cc3)CCC2)cn1)c1cccc(Cl)c1	830	1300				Vdu [4]: 2200 L/kg; MRT [5]: 5 h; CL [6]: 4500 mL/min/kg
CCCNC(=O)C1(c2ccc(NC(=O)c3cccc(Cl)c3)cc2)CCC1	7200	870	0.7	180		Vd [7]: 4.9 L/kg; Drug metabolism [8]: Metabolite_Detected; Drug metabolism [9]: Metabolite_Detected; CL free [10]: 4100 mL/min/kg; clearance [12]: 110 mL/min/kg; Drug metabolism [13]: Metabolite_Detected
CCCNC(=O)C1(c2ccc(NC(=O)c3ccc(F)c(C)c3)cc2)CCC1	6200	560				
O=C(Nc1ccc(C2(C(=O)Nc3ccc(F)cc3)CCC2)cc1)c1cccc(Cl)c1	2000	2000	4.3	1100	6000	
O=C(Nc1ccc([C@]2(C(=O)Nc3ccc(F)cc3)C[C@@H](O)C2)cc1)c1cccc(Cl)c1	< 280	350	3.2	99	590	
O=C(Nc1ccc(C2(C(=O)Nc3ccc(F)cc3)COC2)cc1)c1cccc(Cl)c1	250	420	4.8	420	1600	
O=C(Nc1ccc(C2(C(=O)NC3CCOCC3)CCC2)cc1)c1cccc(Cl)c1	1700	390				

— ChEMBL document CHEMBL4602714, “Strategic Incorporation of Polarity in Heme-Displacing Inhibitors of Indoleamine-2,3-dioxygenase-1 (IDO1)” (ACS Med Chem Lett, 2020)
